Experimental data from ChEMBL document CHEMBL1833835, “Synthesis and evaluation of the anti parasitic activity of aromatic nitro compounds” (Eur J Med Chem, 2011).

Tests used:
Trypanosoma cruzi [1] = experiment: Trypanocidal activity against intracellular amastigote form of Trypanosoma cruzi Tulahuen expressing beta-galactosidase infected in mouse L929 cells after 7 days by microplate reader analysis; format: functional, organism-based; details: L929, 168 h
[2] = Selectivity index, ratio of IC50 for human PBMC to IC50 for Leishmania amazonensis IFLA/BR/67/PH8
Procedure, shortened: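 Ratio of PBMC proliferation IC50 (PHA-stimulated, MTT, 48 h) to promastigote IC50 (MTT, 48 h).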

PBMC = experiment: Inhibition of cell proliferation of phytohemagglutinin-induced human PBMC; format: cell-based
Leishmania amazonensis = experiment: Antiparasitic activity against promastigote form of Leishmania amazonensis IFLA/BR/67/PH8 after 48 hrs by MTT assay; format: functional, organism-based; details: IFLA/BR/67/PH8, 48 h
Procedure, shortened: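 Promastigotes kept at 23 °C in Schneider's medium with 20% heat-inactivated FCS, pH 7.2; plated at 1 × 10⁷/well. Screening at 100 µM in triplicate, then six-point dilutions in duplicate for compounds exceeding 50% inhibition. After 48 h, MTT added for 4 h, stopped with isopropanol/SDS, OD 570 nm read; IC50 from curve; three independent experiments.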

Trypanosoma cruzi [3] = experiment: Trypanocidal activity against intracellular trypomastigote form of Trypanosoma cruzi Tulahuen expressing beta-galactosidase infected in mouse L929 cells after 7 days by microplate reader analysis; format: functional, organism-based; details: L929, 168 h

## O=C(Cn1ccnc1[N+](=O)[O-])NCc1ccccc1 [BENZNIDAZOLE]
Trypanosoma cruzi [1]
  IC50: 3.8 µM

## O=C(NCCCl)c1ccc(CCl)c([N+](=O)[O-])c1
[2]
  Ratio IC50: 21.7
Trypanosoma cruzi [1]
  IC50: > 1000 µM
PBMC
  IC50: 1100 µM
Leishmania amazonensis
  IC50: 50.6 µM

## O=C(NCCO)c1ccc(CCl)c([N+](=O)[O-])c1
[2]
  Ratio IC50: 16.1
Trypanosoma cruzi [1]
  IC50: > 1000 µM
PBMC
  IC50: 960 µM
Leishmania amazonensis
  IC50: 59.5 µM

## O=C(NCCO)c1ccc(CCl)cc1
[2]
  Ratio IC50: <3.3
Trypanosoma cruzi [1]
  IC50: > 1000 µM
PBMC
  IC50: 330 µM
Leishmania amazonensis
  IC50: > 100 µM

## O=C(O)c1ccc(CBr)cc1
[2]
  Ratio IC50: <0.9
Trypanosoma cruzi [1]
  IC50: > 1000 µM
Trypanosoma cruzi [3]
  IC50: > 500 µM
PBMC
  IC50: 88.8 µM
Leishmania amazonensis
  IC50: > 100 µM

## O=C(O)c1ccc(CBr)c([N+](=O)[O-])c1
[2]
  Ratio IC50: <3.4
Trypanosoma cruzi [1]
  IC50: > 1000 µM
Trypanosoma cruzi [3]
  IC50: > 500 µM
PBMC
  IC50: 344 µM
Leishmania amazonensis
  IC50: > 100 µM

## O=C(NCCO)c1ccc(CBr)c([N+](=O)[O-])c1
[2]
  Ratio IC50: 2.3
Trypanosoma cruzi [1]
  IC50: > 1000 µM
PBMC
  IC50: 53.9 µM
Leishmania amazonensis
  IC50: 23.1 µM

## O=C(O)c1ccc(CO)c([N+](=O)[O-])c1
Trypanosoma cruzi [1]
  IC50: > 1000 µM
Leishmania amazonensis
  IC50: > 100 µM

## COC(=O)c1ccc(CBr)c([N+](=O)[O-])c1
[2]
  Ratio IC50: 1.1
Trypanosoma cruzi [1]
  IC50: > 1000 µM
Trypanosoma cruzi [3]
  IC50: > 500 µM
PBMC
  IC50: 44.1 µM
Leishmania amazonensis
  IC50: 39.3 µM
